Experimental data reported in the RNAGym collection of RNA variant scans (doi:10.1126/science.aae0568).
This sample holds only a part of the variants without activity.

B1: tRNA (parent)
chain: GUUCCGUUGGCGUAAUGGUAACGCGUCUCCCUCCUAAGGAGAAGACUGCGGGUUCGAGUCCCGUACGGAACG

Variants of: B1
Test: yeast fitness relative to wild type (ratio to wild type); higher = fitter; tRNA-Arg(CCU), competitive growth, 37 C, YPD
Method in brief: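 Start and end populations of a pooled competition were compared by 100-nucleotide paired-end sequencing of gene amplicons. The Saccharomyces cerevisiae strains carried tRNA-Arg(CCU) gene variants at the native genomic locus, synthesised with a 3% per-site mutation rate at 69 sites, and competed in YPD at 37°C for 24 hours in six parallel replicates. Darwinian fitness relative to wild type was based on the change in genotype frequencies. Genotypes required ≥ 100 starting reads, and estimates < 0.5 were set to 0.5.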
GUUCCGUUGGCGUACUGGUAACGCGUCUCCGUCCUAAGGAGAAGACUGUGGGUUCGAGUCCCGUACGGAACG gave a yeast fitness of 0.638. For GUUCCGUUGGCGUACUGGUAACGCGUCUCGCUCCUAAGGAGAAGACUGCGGGUUCGAGUCCCGUACGGAACG, the yeast fitness was 0.541. In the case of GUUCCGUUGGCGUACUGGUAACGCGUCUCUCUCCUAAGGAGAAGACUGCGGGUUCGAGUCCCGUACGGAACG, the yeast fitness is reported as 0.572. For GUUCCGUUGGCGUACUGGUAACGUGUCUCCCUCCUAAGGAGAAAACUGCGGGUUGGAGUCCCGUACGGAACG, the yeast fitness was ≤ 0.5. In the case of GUUCCGUUGGCGUACUGGUAACGGGUCUCCCUCCUAAGGAGAAGGCUGCGGAUUCGAGUACCGUACGGAACG, the yeast fitness is reported as ≤ 0.5. For GUUCCGUUGGCGUACUGGUAACGGGUCUCCCUCCUAAGGAGAAGGCUGCGGGUUCAAGUCCCGUACGGCACG, the yeast fitness was ≤ 0.5. GUUCCGUUGGCGUACUGGUAACGCGUCUCCAUCCUAAGGAGAAGACUGCGGGUUCGAGUCCCGUACGGAACG gave a yeast fitness of 0.561. In the case of GUUCCGUUGGCGUACUGGUAACGCGUCUCACUCCUAAGGGGAAGACUGGGGGUAAGAGUCCCGUGCGGAUCG, the yeast fitness is reported as ≤ 0.5. For GUUCCGUUGGCGUACUGGUAACGCGUAUCCCUUAUAAGGAGAAGACUGCGGGUUCGAGUCUCGUACGGAACG, the yeast fitness was 0.509. With GUUCCGUUGGCGUACUGGUAACGCGUCUGCCUCCUAAGGAGAACUCAGCGGGUUCGAGUCCCGUACGGACCG the yeast fitness was ≤ 0.5. For GUUCCGUUGGCGUACUGGUAACGCGUCUCACUCCUAAGGAGAAGACUGCGGGUUCGAGUCCCGUACGGCACG, the yeast fitness was ≤ 0.5. With GUUCCGUUGGCGUACUGGUAACGCGUCUCGCUCCUAAGGAGAAGACUGCGGGUUCGAGUCCCGUAGGGUACG the yeast fitness was ≤ 0.5. For GUUCCGUUGGCGUACUGGUAACGUGUCAGCCUCCUAAGGAGAAGACUGCGGAUUCGAGUCCCGUACGGAACG, the yeast fitness was 0.501. For GUUCCGUUGGCGUACUGGUAACGCGUCUACCUCCUAAGGAGAAGACUGCGGGUUCGAGUCCCGUACGGAACG, the yeast fitness was ≤ 0.5. GUUCCGUUGGCGUACUGGUAACGCGUCUUCCUCCUAAGGAGAAGACUGCGGGUUCGAGUCCCGUACGGAACG gave a yeast fitness of 0.669. For GUUCCGUUGGCGUACUGGUAACGCGUCUCCGUGCUAAGGAGAAGACUGCGGGUUUGAGUCUCGUACGGAACG, the yeast fitness was 0.504. GUUCCGUUGGCGUACUGGUAACGCGUGUCUCUCCUAAGGAGAAGAAUGCGGGUUCGAGUCCCGUACGGAACG gave a yeast fitness of 0.542. With GUUCCGUUGGCGUACUGGUAACGUGUCUCCCUCCUAAGGAGAAGGCUGCGGAUUCGAGUCCCGUACGGAACG the yeast fitness was ≤ 0.5. With GUUCCGUUGGCGUACUGGUAACGCGUCUCCGUGCUAAGGAGAAGACUGCGGGUUCGAGUCCCGUACGGAACG the yeast fitness was ≤ 0.5. In the case of GUUCCGUUGGCGUACUGGUAACGCGUCUCACUCCUAAGGAGAAGACUGCGGGUUCGGGUCCCGUACGGCACG, the yeast fitness is reported as ≤ 0.5. With GUUCCGUUGGCGUACUGGUAACGCGUGUCUCUCCUAAGGAGAAGAAUGCGGGUUCGAGUCCCGUACGGAUCG the yeast fitness was ≤ 0.5. In the case of GUUCCGUUGGCGUACUGGUAACGCGUCUCCGUCCUAAGGUGAAGACUGCGAGUUCGAGUCCCGUACGGAACG, the yeast fitness is reported as ≤ 0.5. In the case of GUUCCGUUGGCGUACUGGUAACGCGUAUCCCGCCUAAGGAGAAGACUGCGGGUUCGAGUGCCGUACGGAACG, the yeast fitness is reported as ≤ 0.5. For GUUCCGUUGGCGUACUGGUAACGCGUCUACCUCCUAAGGAGAAGACUGCGGGUACGAGUCCCGUACGGAACG, the yeast fitness was ≤ 0.5. For GUUCCGUUGGCGUACUGGUAACGCGUCUCGCUCCUACGGAGAAGACUGCGGGUUCGAGUCCCGUACGGAACG, the yeast fitness was ≤ 0.5. Work on GUUCCGUUGGCGUACUGGUAACGCGUGUCCCUCCUAAGGAGAAGACUGGGGGUUCGAGUCCCGUACGGAACG yielded a yeast fitness of 0.551. In the case of GUUCCGUUGGCGUACUGGUAACGCGUCUCACUCCUAAGGAGCAGACUGCGGGUUUGAGUCCCGUACGGAACG, the yeast fitness is reported as ≤ 0.5. Work on GUUCCGUUGGCGUACUGGUAACGCGUUUCCCUCCUAAGGAGAAGACUGCGGGUUCGAGUCCCGUACGGAACG yielded a yeast fitness of 0.724. With GUUCCGUUGGCGUACUGGUAACGCGUCUCACUCCUAAGGAGCAGACUGCGGGUUCAAGUGCCGUACGGAACG the yeast fitness was ≤ 0.5. For GUUCCGUUGGCGUACUGGUAACGCGUUUCCCUCCUAAGCAGAAGACUGGGGGUUCGAGUCCCGUACGGCACG, the yeast fitness was ≤ 0.5. In the case of GUUCCGUUGGCGUACUGGUAACGCGUCUUCUUCCUAAGGAGAAGACUGCGGGUUCGAGUCCCGUACGGAACG, the yeast fitness is reported as ≤ 0.5. With GUUCCGUUGGCGUACUGGUAACGCGUGUCCCUCCUAAGCAGAAGACAGCGGGUUCGAGUCCCGUACGGUACG the yeast fitness was ≤ 0.5. For GUUCCGUUGGCGUACUGGUAACGCGUGUCCCUCCUAAGGAGAAGACUGCGGGUUCGAGUCGCGUACGGAACG, the yeast fitness was 0.781. With GUUCCGUUGGCGUACUGGUAACGCGUUUCCCUCCUAAGGAGAAGACUGCGGGUUCGACUCCCGUACGGAACG the yeast fitness was 0.599. For GUUCCGUUGGCGUACUGGUAACGUGUCUCCCUCCUAAGGAGCAGACUGCGGGUUCGAGUCCCGUACGGAACG, the yeast fitness was 0.62. In the case of GUUCCGUUGGCGUACUGGUAACGCGUCUGCCUCCUAAGGUGAAGACUGCGGAUUCGAGUCCCGUACGGAACG, the yeast fitness is reported as ≤ 0.5. For GUUCCGUUGGCGUACUGGUAACGCGUCUCUCUCCUAAGGAGUAGACUGGGGGUUCGAGUCCCGUACGGAACG, the yeast fitness was ≤ 0.5. For GUUCCGUUGGCGUACUGGUAACGCGUUUCCCUCCUAAGGGGAAGACUGCGGAUUCGUGUCCCGUACGGAACG, the yeast fitness was 0.692.
